Screening results from PubChem.
An excerpt weighted towards active compounds, which were near 4.1% of everything screened.
AHR act – activates the human aryl hydrocarbon receptor; AHR-responsive luciferase reporter cells, luminescence; P35869; activation, % at 5 µM; 320,000 compounds, 2.5% hits; in the data active = activation above about 47%
TAG inh – inhibitors of triacylglycerol accumulation | H9c2 cells, Nile Red lipid (TAG) fluorescence; cells loaded with 200 µM oleic acid | inhibition, % at 12.5 µM | 230,000 compounds, 0.66% hits;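 active = pattern-corrected inhibition of lipid staining of at least 50% with the nuclear-stain viability signal not falling by more than 50%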
TbMetRS inhib – Trypanosoma brucei MetRS inhibition. inhibition, % at 11.9 µM. purified T. brucei MetRS, ATP depletion, Kinase-Glo luminescence. 360,000 compounds, 0.4% hits;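 active = inhibition above a per-plate cutoff of the control wells' mean inhibition plus 3 SD, cut at about 5.5% in these data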
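System: purified T. brucei MetRS enzyme / Detection: Kinase-Glo luciferase luminescence reporting remaining unconsumed ATP / Medium: HEPES buffer with MgCl2, KCl, DTT, spermine, BSA, pyrophosphatase / Replication: singlicate, one well per compound / Evaluation: percent inhibition relative to median high and low control wells / Schedule: 2 h aminoacylation at 25 °C after 15 min preincubation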
Efflux pump mplx – antifungal efflux pump inhibition, Nile Red retention | S. cerevisiae Candida pump triplex | inhibition, % at 10 µM | 330,000 compounds, 0.44% hits;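 active = plate passing quality check with inhibition over a set limit, or well fluorescence over plate mean plus 4 SD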;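 also: Nile Red retained in pooled yeast measured as flow cytometry median fluorescence; higher means more Nile Red kept so more efflux inhibition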
SMARCA2 act – increases SMARCA2 function in MMTV reporter cells; MG213 cells, MMTV-luciferase reporter, dexamethasone, overnight; activation, % at 9.1 µM; AID 652017; 370,000 compounds, 1% hits; in the data active = activation above about 7.8%
AHR act cf – confirmation of human aryl hydrocarbon receptor activators. shares compounds with AHR act. human cells, AHR-responsive luciferase reporter, luminescence. activation, % at 9 µM. 2,300 compounds, 87% hits. AID 2845; in the data active = activation above about 49%;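 also: HepG2 hepatoma cells carrying a DRE-driven firefly luciferase reporter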
PXR act counter – PXR activation, counter-screen for AHR activators. shares compounds with AHR act. cell-based PXR reporter, luciferase luminescence. activation, % at 11.6 µM. 2,300 compounds, 88% hits; in the data active = activation above about 11%;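 also: human hepatoma DPX-2 cells expressing full-length human PXR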
Target sequence (O75469 whole entry, looked up): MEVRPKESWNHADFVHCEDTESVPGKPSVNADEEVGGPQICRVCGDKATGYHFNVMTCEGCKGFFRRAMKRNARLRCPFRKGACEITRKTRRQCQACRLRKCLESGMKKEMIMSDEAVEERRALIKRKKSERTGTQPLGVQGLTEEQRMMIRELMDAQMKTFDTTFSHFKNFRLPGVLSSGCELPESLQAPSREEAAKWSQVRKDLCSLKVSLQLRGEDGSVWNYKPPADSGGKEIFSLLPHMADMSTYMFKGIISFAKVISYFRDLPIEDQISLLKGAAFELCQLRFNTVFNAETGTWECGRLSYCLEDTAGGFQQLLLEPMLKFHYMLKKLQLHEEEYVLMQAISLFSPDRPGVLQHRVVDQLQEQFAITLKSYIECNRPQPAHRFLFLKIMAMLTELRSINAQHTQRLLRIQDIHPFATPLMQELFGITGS
Of the large screens only hits and unclear results are named; the others gave an inactive call (follow-up assays come after a bar, where shown).

COc1cccc(C(=O)N[C@H](C(=O)N2CCC[C@H]2C(=O)NCCc2ccccc2Cl)C(C)C)c1	none (no result: AHR act, TAG inh, TbMetRS inhib, Efflux pump mplx)
O=C(CN1CCN(c2nc(-c3ccccc3)cs2)CC1)Nc1ccc(F)cc1F	none (no result: AHR act, TAG inh, TbMetRS inhib, Efflux pump mplx)
CN1C[C@]2(C=C3CCCCC3n3c(=O)n(-c4ccccc4)c(=O)n32)N(C(=O)OCc2ccccc2)C1=NC(=O)c1ccccc1 (stereo partly specified)	none (no result: AHR act, TAG inh, TbMetRS inhib, Efflux pump mplx)
COc1ccc(NC(=O)N(C)[C@H]2C[C@H]3c4[nH]c5c(-c6cccc(C)c6)cccc5c4CCN3C(=O)[C@H]2[C@H](C)O)cc1	none (no result: AHR act, TAG inh, TbMetRS inhib, Efflux pump mplx)
CC1CC(C)CN(CCCNS(=O)(=O)c2cc3c(cc2Br)CCN3C(=O)C2CC2)C1 (stereo unspecified)	none (no result: AHR act, TAG inh, TbMetRS inhib, Efflux pump mplx)
FC(F)(F)c1ccc(Cl)c(NC(=S)N/N=C/c2ccccc2C(F)(F)F)c1	AHR act 105 (no result: TAG inh) | AHR act cf 55 | PXR act counter 74
COc1ccc(C(=O)Nc2ccccc2-c2nnn(CC(=O)NCc3ccco3)n2)cc1	AHR act 103.2 | AHR act cf inactive | PXR act counter 25.8
O=C(CSc1nnc(-c2ccccn2)n1-c1ccccc1)c1ccc(Cl)c(Cl)c1	none (no result: AHR act, TAG inh, TbMetRS inhib, Efflux pump mplx)
Cc1cc(C)nc(N/N=C/c2cccc3ccccc23)n1	AHR act 89.2 (no result: TAG inh) | AHR act cf inactive | PXR act counter 33.9
Cc1c(NC(=O)C2CCCN(S(=O)(=O)c3ccc(F)cc3)C2)c(=O)n(-c2ccccc2)n1C (stereo unspecified)	none (no result: AHR act, TAG inh, TbMetRS inhib, Efflux pump mplx)
Cc1ccccc1C(=O)O/N=C(\N)c1ccccc1	AHR act 79.4 (no result: TAG inh) | AHR act cf 95.0 | PXR act counter inactive
CCOC(=O)c1cc(-c2ccccc2)sc1NC(=O)C(C)C	none (no result: TAG inh)
Cc1c(/C(Cc2ccccc2)=N/O)c2ccccc2n1C	AHR act 88 | AHR act cf 111 | PXR act counter 178
COc1ccc2sc(-c3ccc(SC)cc3)c(-c3ccc(O)cc3)c2c1	AHR act 80 (no result: TAG inh) | AHR act cf 84 | PXR act counter 19
COc1ccc(NC(=S)c2ccc3ccccc3n2)cc1	none (no result: TAG inh, SMARCA2 act)
CCNC(=O)N(C)[C@H]1C[C@H]2c3[nH]c4cccc(-c5cccc(F)c5)c4c3CCN2C(=O)[C@H]1[C@H](C)O	none (no result: AHR act, TAG inh, TbMetRS inhib, Efflux pump mplx)
Cc1cc(NC(=O)CCC(=O)N(c2ccc(F)cc2)C(C(=O)NC2CCCC2)c2ccncc2)no1 (stereo unspecified)	AHR act 90.5 | AHR act cf 81.2 | PXR act counter 20.7
Cc1cc2n(n1)C(c1ccc3c(c1)OCO3)Nc1ccccc1-2 (stereo unspecified)	AHR act 95.6 (no result: TAG inh) | AHR act cf 90.9 | PXR act counter 41.7
c1cncc(Oc2ccc(NCCc3c[nH]c4ccccc34)cc2)c1	none (no result: AHR act, TAG inh, TbMetRS inhib, Efflux pump mplx)
C#CCN(C1CC1)S(=O)(=O)c1ccccc1Br	none (no result: AHR act, TAG inh, TbMetRS inhib, Efflux pump mplx)
O=C(Nc1c(-c2ccc(F)cc2)nc2ncccn12)c1ccccc1	none (no result: AHR act, TAG inh, TbMetRS inhib, Efflux pump mplx)
CCN(/N=C/c1ccc(Cl)cc1)c1cc(=O)n(C)c(=O)[nH]1	AHR act 120.6 | AHR act cf 71.4
CCOc1cc(/C=N\NC(=O)c2ccc(NC(=O)C(C)(C)C)cc2)ccc1OC(=O)c1ccc(C)cc1	none
Oc1ccc(N=Nc2ccc(Br)cc2)c(O)c1	AHR act 88.6 (no result: TAG inh) | AHR act cf 60.8 | PXR act counter inactive
CCc1ccc(S(=O)(=O)Nc2ccc(-c3nc4cccnc4s3)cc2)s1	AHR act 88 | AHR act cf 82 | PXR act counter 20
COC(=O)N/N=C/c1cn(Cc2ccccc2Cl)c2ccccc12	AHR act 83.4 (no result: TAG inh) | AHR act cf 64.5 | PXR act counter 69.6
O=C(Nc1ccc(Cl)cc1)c1ccc2nsnc2c1	AHR act 85 | AHR act cf 143 | PXR act counter 12
COc1ccc(-n2c(COc3ccc(Cl)cc3)nnc2SCc2nc3ccccc3[nH]2)cc1	none (no result: AHR act, TAG inh, TbMetRS inhib, Efflux pump mplx)
COc1cccc(NC(=S)Nc2cccc3ccccc23)c1	AHR act 88 | AHR act cf inactive | PXR act counter 105
Cc1ccc2c(c1)c1nc3ccccc3nc1n2C	AHR act 88.3 (no result: TAG inh) | AHR act cf 117.0
O=[N+]([O-])c1ccc(/C=N/n2c(-c3cccnc3)n[nH]c2=S)cc1	none (no result: TAG inh)
COc1ccc(Cl)cc1NC(=O)c1cccnc1	AHR act 88 (no result: TAG inh) | AHR act cf 107 | PXR act counter 11
O=C(Nc1ccc(-c2nc3cc(Cl)ccc3c(=O)o2)cc1)c1ccco1	none (no result: TAG inh)
COc1ccc(-c2cc(-c3cc(OC)ccc3O)[nH]n2)cc1	AHR act 158.8 | AHR act cf 140.3 | PXR act counter 17.7
Cc1nn(-c2ccccc2)c2sc(C(=O)N3CCC4(CC3)OCCO4)cc12	none (no result: AHR act, TAG inh, TbMetRS inhib, Efflux pump mplx)
Cc1occc1C(=O)Nc1sc2c(c1C(N)=O)CCCCC2	AHR act 83 | AHR act cf 79 | PXR act counter 49
COC(=O)C1=C(C)N(C)C(=NCC2CC2)NC1c1cccc(Cl)c1 (stereo unspecified)	none (no result: AHR act, TAG inh, TbMetRS inhib, Efflux pump mplx)
CN(C)S(=O)(=O)c1cccc(NC(=O)c2ccc3c(c2)OCCO3)c1	AHR act 102 | AHR act cf 92 | PXR act counter 110
COc1ccccc1-n1c(SCC(=O)NCC2CCCO2)nc2c([nH]c3ccccc32)c1=O (stereo unspecified)	AHR act 90 | AHR act cf 127 | PXR act counter 164
O=C(CN(CCc1ccccc1)S(=O)(=O)c1ccccc1)N1CCOCC1	none (no result: AHR act, TAG inh, TbMetRS inhib, Efflux pump mplx)
Cc1cc(C)nc(SCc2nc(N)nc(-c3ccccc3O)n2)n1	AHR act 84 | AHR act cf 91 | PXR act counter 38
CNC(=S)N/N=C/c1c(Cl)cccc1Cl	none
Cc1ccc(C)c(C(=O)O/N=C(\N)c2ccc(Br)cc2)c1	AHR act 95.0 | AHR act cf 117.7 | PXR act counter 15.1
CCOC(=O)[C@@]12CN(C(=O)OC(C)(C)C)CC=C1N(Cc1ccc(OC)cc1)C(=O)[C@H]2CC(=O)NCCC(C)C	none (no result: AHR act, TAG inh, TbMetRS inhib, Efflux pump mplx)
Cc1onc(-c2ccccc2Cl)c1-c1nc(-c2ccccn2)no1	AHR act 92 | AHR act cf 70 | PXR act counter 176
Cc1cc(NS(=O)(=O)c2ccc(NC(=O)CSc3nnc(SCc4ccc(Cl)cc4)s3)cc2)nc(C)n1	none (no result: AHR act, TAG inh, TbMetRS inhib, Efflux pump mplx)
COCCCn1c(SCc2nc3ccccc3c(=O)[nH]2)nc2ccccc2c1=O	none
CC(C)c1ccc2c(c1)C1Cc3ccccc3C1N2 (stereo unspecified)	AHR act 51 (no result: TAG inh)
CC(C)c1[nH]nc2c1C(c1ccccc1)N(c1ccccc1)C2=O (stereo unspecified)	none (no result: AHR act, TAG inh, TbMetRS inhib, Efflux pump mplx)
COc1ccc(-c2noc(C3CCCN(C(=O)Nc4ccc5c(c4)OCO5)C3)n2)cc1 (stereo unspecified)	none (no result: AHR act, TAG inh, TbMetRS inhib, Efflux pump mplx)
CCOc1ccc(/C=N/NC(=O)CC(=O)Nc2ccc(Cl)c(Cl)c2)cc1	none (no result: TAG inh)
Cc1nc2cc(C(=O)N3CCN(C(=O)C(C)(C)C)CC3)ccc2n1C1CCCC1	none (no result: AHR act, TAG inh, TbMetRS inhib, Efflux pump mplx)
COc1ccc(/C=N/NC(=O)c2nc(Cl)c(Cl)c(N)c2Cl)cc1COc1ccccc1F	AHR act 116 | AHR act cf 99 | PXR act counter 105
COc1c(F)cccc1C1=CC(=O)C[C@H](c2ccc3c(c2)OCO3)C1	AHR act 101 | AHR act cf 76 | PXR act counter 66
O=C(Nc1cccc(NC(=O)c2cccnc2)c1)c1cccnc1	none (no result: TAG inh, SMARCA2 act)
CC(C)CNC(=O)C1CSCCS(=O)(=O)N1Cc1ccccc1 (stereo unspecified)	none (no result: AHR act, TAG inh, TbMetRS inhib, Efflux pump mplx)
